Measured values published in ChEMBL document CHEMBL3108701, “Isolation of arginase inhibitors from the bioactivity-guided fractionation of Byrsonima coccolobifolia leaves and stems” (J Nat Prod, 2014).

How the values were obtained:
Arginase [1] = biological target: T1, Arginase (Leishmania amazonensis, UniProt O96394); assay: Inhibition of Leishmania amazonensis recombinant arginase expressed in Escherichia coli Rosetta (DE3) pLysS using L-arginine as substrate incubated for 10 mins prior to substrate addition measured after 10 mins by colorimetry
[2] = biological target: Arginase (Leishmania amazonensis) (UniProt O96394); assay: Noncompetitive inhibition of Leishmania amazonensis recombinant arginase expressed in Escherichia coli Rosetta (DE3) pLysS using L-arginine as substrate assessed as enzyme-substrate-inhibitor complex by Dixon reciprocal plot analysis
In short: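 Purified recombinant L. amazonensis arginase in 50 mM CHES pH 9.6, 37 °C, with urea read at 600 nm by urease-coupled colorimetry. Three inhibitor concentrations plus an uninhibited control were tested against L-arginine at 6.25–72.0 mM. Inhibition type, Ki and Kis were taken from double-reciprocal plots.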

Arginase [3] = biological target: T1, Arginase; assay: Noncompetitive inhibition of Leishmania amazonensis recombinant arginase expressed in Escherichia coli Rosetta (DE3) pLysS using L-arginine as substrate by Dixon reciprocal plot analysis
In short: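 His-tagged enzyme purified by Ni-NTA then DEAE anion exchange. Urea production from L-arginine measured in 50 mM CHES pH 9.6 at 37 °C. Enzyme was preincubated 10 min with inhibitor at three concentrations plus a no-inhibitor control. Substrate was then added at 6.25–72.0 mM and reacted for 10 min. Urea read by urease/salicylate–hypochlorite colorimetry at 600 nm, in duplicate. Inhibition type and Ki taken from reciprocal plots.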

SMILES	IC50 (Arginase [1]) [µM]	Kis [2] [µM]	Ki (Arginase [3]) [µM]
COc1ccc(-c2oc3cc(O)cc(O)c3c(=O)c2O[C@@H]2O[C@@H](C)[C@H](O)[C@@H](O)[C@H]2O)cc1O	88.1		
C[C@H]1O[C@H](Oc2c(-c3cc(O)c(O)c(O)c3)oc3cc(O)cc(O)c3c2=O)[C@@H](O)[C@@H](O)[C@@H]1O	2.4	1.9	3.8
Oc1cc(O)c2c(c1)O[C@H](c1ccc(O)c(O)c1)[C@H](O)C2 [(-)-EPICATECHIN]	1.6		0.2
Oc1cc(O)c2c(c1)O[C@H](c1ccc(O)c(O)c1)[C@@H](O)C2 [CIANIDANOL]	1.7		0.6
O=c1c(O[C@@H]2O[C@H](CO)[C@@H](O)[C@H](O)[C@H]2O)c(-c2ccc(O)c(O)c2)oc2cc(O)cc(O)c12 [ISOQUERCETIN]	2	6.9	
O=c1c(O)c(-c2ccc(O)cc2)oc2cc(O)cc(O)c12 [KAEMPFEROL]	55		
O=c1c(O)c(-c2cc(O)c(O)c(O)c2)oc2cc(O)cc(O)c12 [MYRICETIN]	2.1		1.2
O=c1c(O)c(-c2ccc(O)c(O)c2)oc2cc(O)cc(O)c12 [QUERCETIN]	4		
C[C@@H]1O[C@@H](Oc2c(-c3ccc(O)c(O)c3)oc3cc(O)cc(O)c3c2=O)[C@H](O)[C@H](O)[C@H]1O [QUERCITRIN]	12.2	7.2	7.9

Second part, led by results:

IC50 (Arginase [1]) [µM]	SMILES	Kis [2] [µM]	Ki (Arginase [3]) [µM]
121	CC(=O)Oc1cc(OC(C)=O)c2c(=O)c(OC(C)=O)c(-c3ccc(OC(C)=O)c(OC(C)=O)c3)oc2c1		
224	COc1c(O)cc(-c2oc3cc(O)cc(O)c3c(=O)c2O[C@@H]2O[C@@H](C)[C@H](O)[C@@H](O)[C@H]2O)cc1O		
128	COc1cc(-c2oc3cc(OC)c(OC)c(OC)c3c(=O)c2OC)cc(OC)c1OC		
35.1	C[C@@H]1O[C@@H](O[C@@H]2Cc3c(O)cc(O)cc3O[C@H]2c2ccc(O)c(O)c2)[C@H](O)[C@H](O)[C@H]1O		
13.7	COc1cc([C@H]2OC[C@H]3[C@@H]2CO[C@@H]3c2cc(OC)c(O)c(OC)c2)cc(OC)c1O [SYRINGARESINOL]		
16.6	COC1=Cc2c(cc(OC)c3cc(C)c(OC)cc23)C(C)(C)C1=O [TRIGONOSTEMONE]		
